Laboratory results: the EternaBench riboswitch data

Test system: MS2 coat protein
Experiment: apparent Kd, MS2 coat protein; higher = weaker binding; RNA-MaP array; FMN 200 µM where present
Procedure, shortened: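 Stalled E. coli RNA polymerase produced the designs on Illumina sequencing-chip clusters. SNAP-549-labelled MS2 coat protein was added from 0.7 or 1.5 nM, doubling to 3 µM, without and then with constant ligand, in 100 mM Tris-HCl pH 7.5, 80 mM KCl, 4 mM MgCl2, BSA, DTT, yeast tRNA and Tween-20. The apparent Kd is the median of filtered per-cluster fits of green signal normalised to red-channel RNA signal and control-cluster median Fmax.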

[1] = designed as: ON switch for flavin mononucleotide, no ligand
[2] = ligand present: flavin mononucleotide, designed as: ON switch for flavin mononucleotide
[3] = designed as: OFF switch for flavin mononucleotide, no ligand
[4] = ligand present: flavin mononucleotide, designed as: OFF switch for flavin mononucleotide

| Sequence | apparent Kd [1] [nM] | apparent Kd [2] [nM] | apparent Kd [3] [nM] | apparent Kd [4] [nM] |
| --- | --- | --- | --- | --- |
| GGAUGAUUAACAGGAUAUCAUUUGUAAAUUGGUUGAGAAGGGUUAAUGAUUUAAACGACCUGUUACAUGAGGAUCACCCAUGUU | 64.3 | 38.2 | – | – |
| AUAUGACAUGAGGAUCACCCAUGUAUUCGAGCAUGAGGAUAUAUGACUCGUCAUCGGCGGAUAGAAGGCAUGGUUG | 88.5 | 143 | – | – |
| AUCAGCUCGUCAGGAUAUACGUCACUGCGUCAGCAGUGUGGUAAGUUCACAUGAGGAUCACCCAUGUAGAAGGGACGAGCUGAU | – | – | 4.98 | 7.14 |
| ACGACGAAAGUCGAACGAUGUAGCAGAAGGACAUGAGGAUCACCCAUGUUAUCUGUAAUAGACAUGUAGGAUAUGCUACAUCGA | – | – | 7.89 | 41.5 |
| GAGUUAUCAGGAUAUACAUGAGGAUCACCCAUGUCGAUCAAUCCCGUGGGAACGCACUGUAGAAGGGAUGUAGU | – | – | 32.5 | 33 |
| AUGUGGUGCGUAGGAUAUCAUUAAAGAAAACCCUGAGAAGGACGUGAGGACAUGAGGAUCACCCAUGUGGAUCACCCAUGUCAU | – | – | 320 | 285 |
| CUGAGGUCAGGAUAUGCAUGGCGGGACUUGCGUCGUGGCGUGGAGAAGGGACAUGAGGAUCACCCAUGUGGAGU | – | – | 79 | 54.2 |
| GGCAGAUUCCACAUGAGGAUCACCCAUGUGCUCUUCCGGGCACAGGAUAUCCGCAGUGGUUUCUUGGAGAAGGGUGCUGAUUAA | 26.8 | 42.4 | – | – |
| CGAUGUUAUGUCAGGAUAUGCAUUGCGAAAGCAAUGCAGAAGGGACAUGAGGAUCACCCAUGUCCUAACCAUCG | – | – | 13.2 | 20.1 |
| GUAGCAUACAGAGGAUAUCUUUACCGGAAACGGACAUGAGGAUCACCCAUGUGGCGAAAGCCUAGGGAGAAGGCUGAAUGCUAC | 11.6 | 12.3 | – | – |
| CAACCAGUGAAGGAUAUCAUCGAGGCUCGGCAUUGAGAAGGUUACACAUGAGGAUCACCCAUGUGGUUUCGUUC | – | – | 14.5 | 14.7 |
| UAUAUAUAGUAAGGAUAUGUAUUUAUUUGAUAAACAGAAGGUACUGACAUGAGGAUCACCCAUGUUUUAGUGUGGGCAUGUAGA | – | – | 81.6 | 131 |
| AAUUCACAUGAGGAUCACCCAUGUCAGGAUAUGGUUACGCGGGUUUCGGUGCGUGUGGCCAGAAGGGACAGCUA | – | – | 65 | 80.5 |
| UUGUUGUAUGUAGGAUAUGCAUAUUAUUAUUAUGCAGAAGGACAUGAGGAUCACCCAUGUAUGUUAUUAUUAUAUGUUAUGUGU | – | – | 39.9 | 63.1 |
| AAAAAGUGAGGAUAUACAUGAGGAUCACCCAUGUUAAAAAAGGAAAAAAAAAAAAAAUGUAGAAGGCGCAAAAA | – | – | 45.3 | 44 |
| GGUUGGCGAGGAUAUACAUGAGGAUCACCCAUGUGAGAGAAAAAAGUGAGGAAGAAAAGUAGAAGGCGCUGACG | – | – | 28.1 | 123 |
| UACGGACAUGAGGAUCACCCAUGUGAGGAUAUCGAUAACGAUAGCAUAAUAUAAACGGCGAGAAGGCACAGCGU | – | – | 32.6 | 45.8 |
| GGCUGCGUUGUGAAGGAUAUCCGCGUCUGGACAUGAGGAUCACCCAUGUAUGCUUGGAUCAUGCCGGAGAAGGUCACGAAUGAUU | 34.3 | 17 | – | – |
| CACCGUUAGAGAGGAUAUCGUACAUGAGGAUCACCCAUGUAAUAAAUGAGAAUUUCGGAUGUCUGCGAGAAGGCUCGAAUCGGC | – | – | 34.6 | 27.9 |
| GCUGGUCGAGGAUAUACAUGACGUGCUUCGGCACGAGGUCUACAUGAGGAUCACCCAUGUAGAAGGCGACCAGC | – | – | 30.8 | 225 |
| CUCAAACAUGAGGAUCACCCAUGUGUUGUCAUGGGAGGAUAUCCAAGUUCGUUGUAGUCGGGAGAAGGCCUAUGUC | 213 | 41.1 | – | – |
| UGCGUAUACGGAGGAUAUGUACAGGUCGCCGUACAUGAGGAUCACCCAUGUGCAGAAGGCCGUAGCGCUAAACUGGAUUGCAAU | – | – | 11.4 | 57.3 |
| UUCAUGUGAGGAUAUGUGAUCUGCUUUCUGUUUAGAUGAUCACAGAAGGCACAUGAGGAUCACCCAUGUAGAUC | – | – | – | 22.6 |
| AUUAUUUUCGAAGGAUAUGGAUACAUGAGGAUCACCCAUGUAUAAAAUGAGAUCUAUUAUAUGAUCCAGAAGGUCGUUGUUUAU | – | – | 35.6 | 68.8 |
| CCAUGCGGAUGAGGAUAUUCAUCCAUGAGGAUAGAAGAAGGCAUACAUGAGGAUCACCCAUGUAUACACAUGAGGAUCCCUUAC | – | – | 128 | 178 |
| UAGGACUACGUAGGAUAUGUAGUAGAUUACUACAUGAGGAUCACCCAUGUAAGCAUGUGAUUAGGACAGAAGGACGUGGUAAAU | 24.8 | 8.91 | – | – |
| GUUGCACAAAUUAACAUGAGGAUCACCCAUGUCAAAAGACAUGAGGAUAUGGAUCUGAAGAAGAUCCAGAAGGCAUAGUGCUAA | 370 | 23.7 | – | – |
| GUUUCGUGAGGAUAUGUGGCUUCGAUCGUGCGAAGAAGGCUACAGAAGGCACAUGAGGAUCACCCAUGUUCCUC | – | – | 85.7 | 592 |

| Sequence | apparent Kd [1] [nM] | apparent Kd [2] [nM] | apparent Kd [3] [nM] | apparent Kd [4] [nM] |
| --- | --- | --- | --- | --- |
| UGUCGGAGCAGAGGAUAUUACAUGAGGAUCACCCAUGUAGGAACCAAUAGCUGGAAACAGCAAUGUAAGAAGGCUGCUCCGACA | – | – | 19.6 | 267 |
| AAUGUUUGAUUCCACCUAUACAUGAGGAUCACCCAUGUUAUCGAGGAUAUGCAUUAGAGUGUUUAGCAGAAGGCGAUGUAAUUG | – | – | 8.34 | 23 |
| UUUUAACUACAAUUACAUGAGGAUCACCCAUGUUUUGGGAUGCAGGAUAUGUGGUAUAUUAAUUAACAGAAGGGCAAUAAUUAA | 57.6 | 46.4 | – | – |
| UGGAUGGUAUGAGGAUAUGCGCGCGAAACGCGCGCAGAAGGCGUGUCAAUAGACAUGAGGAUCACCCAUGUAUUAUCCAUCCAA | 130 | 12.3 | – | – |
| AGUAACAGAGGAUAUACUGUUUUAUGUGUUUGUUAUUUUAAACAUGAGGAUCACCCAUGUAGAAGGCUGAAUAA | – | – | 24.3 | 23.4 |
| GGAGCAUAUGUCAGGAUAUCGUGGUCGAUAGAUCACGAGAAGGGACAUGAGGAUCACCCAUGUCUGUCCGCUCC | – | – | 14.2 | 16.4 |
| UCGGCGCGAGGAUAUACGUUUGCGCUUUUUCGUUUUUGCGUACAUGAGGAUCACCCAUGUAGAAGGCGCGCCGC | – | – | 15.6 | 23 |
| GGCCGGAAUGUAGGAUAUGGAUAUUUAAAUAUACCAGAAGGACAUGAGGAUCACCCAUGUAUAAUAAUUAACAAACUUAGAUCC | – | – | 32.7 | 121 |
| AGCUGGUGACAGCAUCGAGCUAAACAUGAGGAUCACCCAUGUAGAAGGCUGUACGGUUACCGUACAGAGGAUAUACAAAGCUCG | – | – | 6.06 | 7.17 |
| GUAGCAUUGAGAGGAUAUCCAUACCGGAAACGGACAUGAGGAUCACCCAUGUGGCGAAAGCCGUGGGAGAAGGCUCUAUGCUAC | 8.39 | 4.32 | – | – |
| GGUGCGUUUGUGAGGAUAUGCUGGUCCUUGGUUCCGCAGAAGGCACAUGAGGAUCACCCAUGUGGUGUCGUACC | – | – | 195 | 373 |
| UUCGUGUGACAGAAGGGUCUUUCAGGCUGGGAGGCAGGAUAUGUGACAUGAGGAUCACCCAUGUUGGUAUCGUCUGUGUGUACG | – | – | 6.7 | 14.6 |
| GCACUUAGAGAUUUACCGUUACUAACAUGAGGAUCACCCAUGUAGGAUAUGCUAAUAGUAUUGAAGCAGAAGGACACUAAGUGC | – | – | 5 | 5.18 |
| GCACGACAUGUAGGAUAUCGAGCGCCGGGCGCUCGAGAAGGACAUGAGGAUCACCCAUGUAUUCUGAGUGACCGAGGUCUGUGC | – | – | 72.9 | 594 |
| GGAUAGGACAGAGGAUAUACCGAUAGGAUCUACUAUCGAACAAUUCUCACAUGAGGAUCACCCAUGUAGAAGGCUGUCCUAUCG | – | – | 16.6 | 29.4 |
| UUAGGAGUUGUAGGAUAUCGGAUAGAAUGUAAACGAGAAGGACAUGAGGAUCACCCAUGUAUUGAAGAGAAGAGAGAGAGAGAG | – | – | 24.5 | 21.1 |
| ACAAGAUCAGGAUAUACAUGAGGAUCACCCAUGUAUAUCAAAAAGGGACUUUCUUAAUGUAGAAGGGAUCUUGU | – | – | 13.3 | 12.8 |
| GGGUCAAUCUUUAGGUGGCGAGACUAGGAUAUGAGUGGUCCCACAUGAGGAUCACCCAUGUGUACUUAGAAGGAGUAGCGCCGU | 160 | 184 | – | – |
| UUAAAUCAUGUAGGAUAUGCAUGGCGAAGCUACGCAGAAGGACAUGAGGAUCACCCAUGUGCUAGCUACCGGAUACGGUGGCAA | – | – | 60.7 | 264 |
| AGUUGGCGAGGAUAUACAUGAGGAUCACCCAUGUGAAUAAUAAUAGUGAGGAAGAAAAGUAGAAGGCGCUGACA | – | – | 49.7 | 237 |
| UGUCUAUUUGAAGGAUAUCUAAGCAUAAACCGGAGAGAAGGUCAAUUAUACAUGAGGAUCACCCAUGUUGAGAUUGAUGGGUUU | – | – | 16.2 | 18.4 |
| GCCUUACCGGUCAGGAUAUACACCCGUCACUCCUUGUAGAAGGGACAUGAGGAUCACCCAUGUACAUUACAUUC | – | – | 27.2 | 26.8 |
| UCGUAUACACAAGGAUAUCAAUGAUUUGUGGAUCCUACAUGAGGAUCACCCAUGUUUUUAUAUUGUGAGAAGGUGUAGUGUCUU | 507 | 684 | – | – |
| CAGGACAGAGGAUAUACAUAGAUACAGAUUCAUGUAGAACUACAUGAGGAUCACCCAUGUAGAAGGCUGUCCUG | – | – | 29.5 | 300 |
| UCGAUAAGGAGAGGAUAUGGACAUGAGGAUCACCCAUGUACAUGGGAAUAUAUUCUGAAUUUUUACUAGAAGGCUUACAUAAAU | – | – | 20.8 | 17.1 |
| GGACGUCACAUUAACAUGAGGAUCACCCAUGUCAAAAGACAUGAGGAUAUGCAUCCUAAUUGGAUGCAGAAGGCAUGGACGUCC | 449 | 35 | – | – |
| AAUAUGGGAGGAUAUGCAUAGAUAAAGAAACAUGUUCAACCACAUGAGGAUCACCCAUGUAGAAGGCCCAUAUA | – | – | 34.6 | 129 |
